Experimental data from ChEMBL document CHEMBL4028906, “Allosteric Inhibitors of SHP2 with Therapeutic Potential for Cancer Treatment” (J Med Chem, 2017).
pIC50: −log10 of the molar value. Active and inactive are the calls of the source. No cut-off for these calls is given here.

Assays:
[1] = target: Low molecular weight phosphotyrosine protein phosphatase (Homo sapiens, UniProt P24666); test: Inhibition of LMW-PTP (unknown origin) expressed in Escherichia coli BL21(DE3) using DIFMUP as substrate preincubated for 20 mins followed by substrate addition measured after 20 mins by phosphatase assay
Chain of Low molecular weight phosphotyrosine protein phosphatase (P24666 whole entry): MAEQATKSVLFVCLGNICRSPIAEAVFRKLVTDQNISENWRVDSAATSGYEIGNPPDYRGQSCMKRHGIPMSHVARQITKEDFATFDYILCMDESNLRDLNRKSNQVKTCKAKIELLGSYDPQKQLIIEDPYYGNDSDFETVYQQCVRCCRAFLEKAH
Outline: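 Phosphatases purified from E. coli and run as for SHP2 E76A: 20 min room-temperature preincubation with compound in 0.1 M sodium acetate pH 5.0, then DIFMUP at each enzyme's Km, 20 min, fluorescence 358/455 nm. Eight 3-fold dilutions in duplicate; IC50 from at least three independent experiments.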

Homo sapiens [2] = organism: Homo sapiens; test: Selectivity ratio of IC50 for MKP3 (unknown origin) expressed in Escherichia coli BL21(DE3) to IC50 for SHP2 E76A mutant (unknown origin) expressed in Escherichia coli BL21(DE3)
Outline: (§1)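 Ratio of IC50 values from one DIFMUP fluorescence assay (Ex/Em 358/455), room temperature, 0.1 M sodium acetate pH 5.0. His-tagged SHP2 E76A (1.5 nM) or counter-phosphatase purified from E. coli, preincubated 20 min with compound (eight 3-fold dilutions), then DIFMUP added for 20 min. DIFMUP was at Km for each counter-phosphatase. Duplicates; IC50 from at least three independent experiments.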

[3] = target: T1, Tyrosine-protein phosphatase non-receptor type 11 (Homo sapiens) (UniProt Q06124); test: Allosteric inhibition of SHP2 in human NCI-H661 cells assessed as downregulation of phosphorylated ERK1/2 levels at 2.5 to 20 uM after 2 hrs by Western blot analysis; assay type: cell-based
T1 sequence (whole entry): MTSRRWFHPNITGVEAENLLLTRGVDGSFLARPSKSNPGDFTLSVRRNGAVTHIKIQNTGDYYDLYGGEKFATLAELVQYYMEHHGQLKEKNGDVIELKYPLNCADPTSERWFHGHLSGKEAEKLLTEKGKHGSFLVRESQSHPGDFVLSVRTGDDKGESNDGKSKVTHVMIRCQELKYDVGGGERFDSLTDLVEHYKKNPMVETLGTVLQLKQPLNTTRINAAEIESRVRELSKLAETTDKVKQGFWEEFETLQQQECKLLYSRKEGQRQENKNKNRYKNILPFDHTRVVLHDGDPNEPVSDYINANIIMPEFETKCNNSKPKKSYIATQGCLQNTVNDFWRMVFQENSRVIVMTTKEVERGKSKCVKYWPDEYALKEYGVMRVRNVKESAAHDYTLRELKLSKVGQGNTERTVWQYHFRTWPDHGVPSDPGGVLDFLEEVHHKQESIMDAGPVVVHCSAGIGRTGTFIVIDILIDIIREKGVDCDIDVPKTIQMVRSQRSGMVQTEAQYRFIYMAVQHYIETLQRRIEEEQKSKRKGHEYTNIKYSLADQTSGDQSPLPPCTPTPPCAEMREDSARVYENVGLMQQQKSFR
Outline: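 NCI-H661 cells in 6-well plates exposed to inhibitor 2 h at 37 °C. RIPA lysates separated by SDS-PAGE, transferred to PVDF, milk-blocked, probed overnight at 4 °C for pERK1/2, ERK1/2, pAKT and AKT. Repeated at least three times.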

[4] = target: T1, Tyrosine-protein phosphatase non-receptor type 11 (Homo sapiens); test: Allosteric inhibition of SHP2 in human SF268 cells stably expressing Yap-Luc reporter assessed as reduction in YAP transcriptional activity after 12 hrs by Yap-luciferase reporter gene assay; assay type: cell-based
MV4-11 = test: Antitumor activity against human MV4-11 cells xenografted in BALB/c mouse assessed as tumor growth inhibition at 30 mg/kg administered qd via oral gavage measured twice weekly relative to control; assay type: functional; conditions: MV4-11, po, read-out: TGI
Outline: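 Female BALB/c nude mice given subcutaneous MV4;11 cells (5×10^6, in 50% phenol red-free matrigel in PBS). Once tumours reached about 230 mm³, mice were randomised to vehicle or oral gavage once daily (10 ml/kg). Tumour volume was measured by caliper in two dimensions twice a week, along with body weight. Data given as mean±sem, with significance assessed on day 14.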

[5] = target: T1, Tyrosine-protein phosphatase non-receptor type 11 (Homo sapiens); test: Inhibition of SHP2 in human SF268 cells assessed as downregulation of YAP-mediated ANKRD1 gene expression ay 10 to 20 uM after 2 hrs by qRT-PCR analysis; assay type: cell-based
Outline: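 SF268 cells exposed to DMSO, 10 μM or 20 μM inhibitor for 2 h. RNA extracted, reverse-transcribed, and CTGF, CYR61, ANKRD1 and YAP mRNA quantified by qPCR; mean±s.d., n=3.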

[6] = target: T1, Tyrosine-protein phosphatase non-receptor type 11 (Homo sapiens); test: Allosteric inhibition of SHP2 in human SF268 cells assessed as upregulation of YAP phosphorylation up to 20 uM after 2 hrs by Western blot analysis; assay type: cell-based
Outline: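 SF268 cells given DMSO or inhibitor for 2 h. YAP immunoprecipitated and immunoblotted with pY-100 phosphotyrosine antibody, which detects the single YXXP tyrosine Y357.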

K562 = test: Antiproliferative activity against human K562 cells at 3 to 6 uM after 2 days by CellTiter-Glo assay; assay type: functional, cell-based
Outline: (§2)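 3000 cells/well in 96-well plates, grown overnight, then inhibitor at indicated concentrations for 2 days (48 h). Viability by CellTiter-Glo; mean±s.d., n=3.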

NCI-H661 = test: Antiproliferative activity against human NCI-H661 cells at 3 to 6 uM after 2 days by CellTiter-Glo assay; assay type: functional, cell-based; outline: as §2
KMS-11 = test: Antiproliferative activity against human KMS11 cells at 3 to 6 uM after 2 days by CellTiter-Glo assay; assay type: functional, cell-based; outline: as §2
BT-474 = test: Antiproliferative activity against human BT474 cells at 3 to 6 uM after 2 days by CellTiter-Glo assay; assay type: functional, cell-based; outline: as §2
KOPN-8 = test: Antiproliferative activity against human KOPN8 cells at 3 to 6 uM after 2 days by CellTiter-Glo assay; assay type: functional, cell-based; outline: as §2
Ramos = test: Antiproliferative activity against human Ramos cells at 3 to 6 uM after 2 days by CellTiter-Glo assay; assay type: functional, cell-based; outline: as §2
Homo sapiens [7] = organism: Homo sapiens; test: Selectivity ratio of IC50 for VHR (unknown origin) expressed in Escherichia coli BL21(DE3) to IC50 for SHP2 E76A mutant (unknown origin) expressed in Escherichia coli BL21(DE3); outline: as §1
Homo sapiens [8] = organism: Homo sapiens; test: Allosteric inhibition of SHP2 E76A mutant (unknown origin) assessed as reduction in SHP2-mediated YAP Y357 peptide dephosphorylation. preincubated for 15 mins before YAP pY357 peptide addition and measured after 15 mins post substrate addition
Outline: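 Purified SHP2 E76A (1.5 nM) preincubated 15 min with 20 μM inhibitor in 20 mM Tris-HCl pH 7.4, 100 mM NaCl, 1 mM EDTA, 2 mM DTT. 100 μM YAP pY357 peptide added for 15 min. Enzyme removed on 30 kD filters; products dot-blotted and probed with p-YAP(Y357) antibody (1:1000) with ECL detection.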

[9] = AUC in nu/nu nude mouse at 10 mg/kg, po measured up to 24 hrs postdose by LC/MS/MS analysis; assay type: ADME, organism-based; parameters: dose 10 mg/kg, time < 24 hr, route oral; conditions: in vivo
Outline: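 Female nu/nu nude mice dosed IV via tail vein at 5 mg/kg or orally at 10 mg/kg. Blood sampled at 0.083, 0.25, 0.5, 1, 2, 4, 8 and 24 h post-dose (orbital sinus, terminal cardiac puncture; EDTA-2K). Plasma separated at 4 °C, precipitated with acetonitrile containing internal standard, quantified by LC/MS/MS.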

CC1(N)CCN(c2nc(-c3ccc4cc(Br)ccc4c3)cs2)CC1
pIC50 [1]: < 4.00
Ratio IC50 (Homo sapiens [2]): > 30
inhibition [3]: Active
inhibition [4]: Dose-dependent effect
inhibition in vivo at 30 mg/kg (MV4-11): 56%
inhibition [5]: Active
inhibition [6]: Active
Activity (K562): Active
Activity (NCI-H661): Active
Activity (KMS-11): Active
Activity (BT-474): Active
Activity (KOPN-8): Active
Activity (Ramos): Active
Ratio IC50 (Homo sapiens [7]): > 30
inhibition (Homo sapiens [8]): Active
AUC at 24 h [9]: 9.86 µM·h
